Experimental data pooled from the literature.
Cell line: Jurkat
Observed: cell growth or viability

Structure (SMILES)	technique	time	quantity	result
Cc1cc2c(cc1N1C(=O)c3cccc4c(CCCO)ccc(c34)C1=O)n(C)c(=O)n2C (racemic)	resazurin		GI50	3.9 µM
CCCCCCCCCCCCNC(=S)NCCCC[C@H](NS(C)(=O)=O)C(=O)N[C@H](C)C(=O)N[C@@H](CCCNC(=N)N)C(=O)N1CCOCC1	MTT	72 h	EC50	35.5 to 64.4 µM
Cc1cc(=O)n(C)c2cc(N3C(=O)CC[C@H](NS(=O)(=O)CC(C)C)[C@H]3c3ccc(Cl)cc3)ccc12		7 days	EC50	10.5 µM
CCOC(=O)CCC1=CC2C=CC=CC1C2C1CCCCC1=O (centres unmarked)	flow cytometry		IC50	0.048 µM
O=C(/C=C/C=C/c1ccc2c(c1)OCO2)N1CCCCC1	MTT	48 h	IC50	> 50 µg/mL
O=C1CCCCC1C1C2C=CC=CC1C(CCN1C(=O)c3ccccc3C1=O)=C2 (centres unmarked)	flow cytometry		IC50	0.026 µM
CCn1cc(-c2cccc(C(F)(F)F)c2)c2sc(C(=N)NC3CCS(=O)(=O)CC3)cc2c1=O		7 days	EC50	3.64 µM
N#CCCC1=CC2C=CC=CC1C2C1CCCCC1=O (centres unmarked)	flow cytometry		IC50	0.075 µM
CCCON(Cc1ccc(C(=O)NO)cc1)C(=O)Nc1ccc(N(C)C)cc1	ATP luminescence	72 h	IC50	5.22 µM
CCCCCCCCCCCCNC(=O)NCCCC[C@H](NS(C)(=O)=O)C(=O)N[C@H](C)C(=O)N[C@@H](CCCNC(=N)N)C(N)=O	MTT	72 h	EC50	25.4 to 40.8 µM
C[C@H](O)C(=O)CCCCCCC(=O)Nc1cccc(-c2cn(-c3ccccc3)nn2)c1	thymidine uptake		IC50	2.84 µM
